Test results taken from ChEMBL document CHEMBL5303300, “EUbOPEN Chemogenomics Library - Multiplex” (2023).
Several values for one entry are separate records, joined by “and”; a condition that tells them apart may be missing. Equal values may be shown once.

What was measured:
Format in all cases: toxicity, cell-based
[1] = tested on: Fibroblast; assay: Multiplex assay against human fibroblast; settings: number of replicates 2
Summary of the method: (§1)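 Cells were classed with CellPathfinder machine-learning gating, first as Hoechst high-intensity objects or normal cells, then (normal cells) as healthy, pyknosed or fragmented nuclei, and finally (pyknosed cells) as mitotic or apoptotic. Staining of live cells at seeding used Hoechst33342, BioTracker Green Microtubule Cytoskeleton Dye, MitoTracker Red and Annexin V Alexa Fluor 680, with imaging on a CQ1 microscope at 37°C and 5% CO2 after compound addition. Tubulin, mitochondrial-mass and membrane-permeability phenotypes are per cents of healthy-nucleus cells.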

[2] = tested on: HEK-293T; assay: Multiplex assay against HEK293T; settings: human, number of replicates 2; summary of the method: as §1
[3] = tested on: U2OS; assay: Multiplex assay against U2OS; settings: human, number of replicates 2; summary of the method: as §1
[4] = 12 h, 1 µM, compound concentration 1 uM
[5] = 12 h, 10 µM, compound concentration 10 uM
[6] = 24 h, 1 µM, compound concentration 1 uM
[7] = 24 h, 10 µM, compound concentration 10 uM
[8] = 48 h, 1 µM, compound concentration 1 uM
[9] = 48 h, 10 µM, compound concentration 10 uM

N=C(N)NCCC[C@H](NC(=O)COCC(c1ccccc1)c1ccccc1)C(=O)O.O=C(O)C(F)(F)F
Population Apoptotic (%) [1, 4]: 42% and 45%
Population Fragmented Nuclei (%) [1, 4]: 6% and 9%
Population Healthy Nuclei (%) [1, 4]: 71% and 75%
Population Hoechst High Intensity Objects (%) [1, 4]: 0%
Population Membrane Permeable-Phenotype (%) [1, 4]: 5% and 3%
Population Mitochondria Different-Phenotype (%) [1, 4]: 0% and 4%
Population Mitotic Cells (%) [1, 4]: 57% and 54%
Population Normal (%) [1, 4]: 100%
Population Pyknosed Nuclei (%) [1, 4]: 22% and 14%
Population Tubulin-Different-Phenotype (%) [1, 4]: 17% and 12%
Total Cell Count [1, 4]: 172 and 221
Population Apoptotic (%) [1, 5]: 38% and 55%
Population Fragmented Nuclei (%) [1, 5]: 9% and 10%
Population Healthy Nuclei (%) [1, 5]: 79% and 71%
Population Hoechst High Intensity Objects (%) [1, 5]: 0%
Population Membrane Permeable-Phenotype (%) [1, 5]: 8% and 4%
Population Mitochondria Different-Phenotype (%) [1, 5]: 0%
Population Mitotic Cells (%) [1, 5]: 61% and 44%
Population Normal (%) [1, 5]: 100%
Population Pyknosed Nuclei (%) [1, 5]: 11% and 18%
Population Tubulin-Different-Phenotype (%) [1, 5]: 17% and 7%
Total Cell Count [1, 5]: 161 and 156
Population Apoptotic (%) [1, 6]: 63% and 48%
Population Fragmented Nuclei (%) [1, 6]: 11% and 14%
Population Healthy Nuclei (%) [1, 6]: 64% and 67%
Population Hoechst High Intensity Objects (%) [1, 6]: 0%
Population Membrane Permeable-Phenotype (%) [1, 6]: 2% and 4%
Population Mitochondria Different-Phenotype (%) [1, 6]: 0% and 3%
Population Mitotic Cells (%) [1, 6]: 36% and 51%
Population Normal (%) [1, 6]: 100%
Population Pyknosed Nuclei (%) [1, 6]: 23% and 18%
Population Tubulin-Different-Phenotype (%) [1, 6]: 11% and 9%
Total Cell Count [1, 6]: 171 and 247
Population Apoptotic (%) [1, 7]: 40% and 57%
Population Fragmented Nuclei (%) [1, 7]: 14% and 16%
Population Healthy Nuclei (%) [1, 7]: 71% and 70%
Population Hoechst High Intensity Objects (%) [1, 7]: 0%
Population Membrane Permeable-Phenotype (%) [1, 7]: 7%
Population Mitochondria Different-Phenotype (%) [1, 7]: 1% and 0%
Population Mitotic Cells (%) [1, 7]: 59% and 42%
Population Normal (%) [1, 7]: 100%
Population Pyknosed Nuclei (%) [1, 7]: 13%
Population Tubulin-Different-Phenotype (%) [1, 7]: 16% and 11%
Total Cell Count [1, 7]: 158 and 160
Population Apoptotic (%) [1, 8]: 69% and 74%
Population Fragmented Nuclei (%) [1, 8]: 15% and 18%
Population Healthy Nuclei (%) [1, 8]: 65% and 68%
Population Hoechst High Intensity Objects (%) [1, 8]: 0%
Population Membrane Permeable-Phenotype (%) [1, 8]: 7% and 4%
Population Mitochondria Different-Phenotype (%) [1, 8]: 0%
Population Mitotic Cells (%) [1, 8]: 30% and 25%
Population Normal (%) [1, 8]: 100%
Population Pyknosed Nuclei (%) [1, 8]: 19% and 12%
Population Tubulin-Different-Phenotype (%) [1, 8]: 12% and 5%
Total Cell Count [1, 8]: 172 and 253
Population Apoptotic (%) [1, 9]: 61% and 94%
Population Fragmented Nuclei (%) [1, 9]: 17% and 18%
Population Healthy Nuclei (%) [1, 9]: 70% and 71%
Population Hoechst High Intensity Objects (%) [1, 9]: 0%
Population Membrane Permeable-Phenotype (%) [1, 9]: 4% and 6%
Population Mitochondria Different-Phenotype (%) [1, 9]: 0%
Population Normal (%) [1, 9]: 100%
Population Pyknosed Nuclei (%) [1, 9]: 11% and 10%
Population Tubulin-Different-Phenotype (%) [1, 9]: 8%
Total Cell Count [1, 9]: 151 and 170
Population Apoptotic (%) [2, 4]: 49% and 39%
Population Fragmented Nuclei (%) [2, 4]: 2%
Population Healthy Nuclei (%) [2, 4]: 85%
Population Hoechst High Intensity Objects (%) [2, 4]: 5% and 6%
Population Membrane Permeable-Phenotype (%) [2, 4]: 2% and 3%
Population Mitochondria Different-Phenotype (%) [2, 4]: 13% and 9%
Population Mitotic Cells (%) [2, 4]: 50% and 60%
Population Normal (%) [2, 4]: 94% and 93%
Population Pyknosed Nuclei (%) [2, 4]: 12% and 11%
Population Tubulin-Different-Phenotype (%) [2, 4]: 54% and 41%
Total Cell Count [2, 4]: 596 and 692
Population Apoptotic (%) [2, 5]: 60% and 68%
Population Fragmented Nuclei (%) [2, 5]: 5% and 6%
Population Healthy Nuclei (%) [2, 5]: 80% and 81%
Population Hoechst High Intensity Objects (%) [2, 5]: 9% and 8%
Population Membrane Permeable-Phenotype (%) [2, 5]: 2%
Population Mitochondria Different-Phenotype (%) [2, 5]: 19% and 14%
Population Mitotic Cells (%) [2, 5]: 39% and 31%
Population Normal (%) [2, 5]: 90% and 91%
Population Pyknosed Nuclei (%) [2, 5]: 14% and 12%
Population Tubulin-Different-Phenotype (%) [2, 5]: 55% and 41%
Total Cell Count [2, 5]: 543 and 565
Population Apoptotic (%) [2, 6]: 43% and 44%
Population Fragmented Nuclei (%) [2, 6]: 4%
Population Healthy Nuclei (%) [2, 6]: 89% and 88%
Population Hoechst High Intensity Objects (%) [2, 6]: 7% and 10%
Population Membrane Permeable-Phenotype (%) [2, 6]: 3%
Population Mitochondria Different-Phenotype (%) [2, 6]: 2% and 3%
Population Mitotic Cells (%) [2, 6]: 56% and 55%
Population Normal (%) [2, 6]: 92% and 89%
Population Pyknosed Nuclei (%) [2, 6]: 5% and 7%
Population Tubulin-Different-Phenotype (%) [2, 6]: 20% and 31%
Total Cell Count [2, 6]: 1117 and 835
Population Apoptotic (%) [2, 7]: 49% and 48%
Population Fragmented Nuclei (%) [2, 7]: 6% and 7%
Population Healthy Nuclei (%) [2, 7]: 83% and 79%
Population Hoechst High Intensity Objects (%) [2, 7]: 7%
Population Membrane Permeable-Phenotype (%) [2, 7]: 2%
Population Mitochondria Different-Phenotype (%) [2, 7]: 7% and 6%
Population Mitotic Cells (%) [2, 7]: 50% and 51%
Population Normal (%) [2, 7]: 92%
Population Pyknosed Nuclei (%) [2, 7]: 9% and 12%
Population Tubulin-Different-Phenotype (%) [2, 7]: 27% and 25%
Total Cell Count [2, 7]: 838 and 806
Population Apoptotic (%) [2, 8]: 12%
Population Fragmented Nuclei (%) [2, 8]: 15% and 9%
Population Healthy Nuclei (%) [2, 8]: 82% and 87%
Population Hoechst High Intensity Objects (%) [2, 8]: 9% and 7%
Population Membrane Permeable-Phenotype (%) [2, 8]: 5% and 4%
Population Mitochondria Different-Phenotype (%) [2, 8]: 0%
Population Mitotic Cells (%) [2, 8]: 87%
Population Normal (%) [2, 8]: 90% and 92%
Population Pyknosed Nuclei (%) [2, 8]: 2% and 3%
Population Tubulin-Different-Phenotype (%) [2, 8]: 10% and 14%
Total Cell Count [2, 8]: 3157 and 1745
Population Apoptotic (%) [2, 9]: 14% and 24%
Population Fragmented Nuclei (%) [2, 9]: 15% and 13%
Population Healthy Nuclei (%) [2, 9]: 81% and 83%
Population Hoechst High Intensity Objects (%) [2, 9]: 7% and 6%
Population Membrane Permeable-Phenotype (%) [2, 9]: 7% and 4%
Population Mitochondria Different-Phenotype (%) [2, 9]: 0%
Population Mitotic Cells (%) [2, 9]: 85% and 75%
Population Normal (%) [2, 9]: 92% and 93%
Population Pyknosed Nuclei (%) [2, 9]: 2%
Population Tubulin-Different-Phenotype (%) [2, 9]: 12% and 10%
Total Cell Count [2, 9]: 2204 and 2125
Population Apoptotic (%) [3, 4]: 100% and 45%
Population Healthy Nuclei (%) [3, 4]: 40% and 87%
Population Hoechst High Intensity Objects (%) [3, 4]: 0%
Population Membrane Permeable-Phenotype (%) [3, 4]: 0% and 1%
Population Mitochondria Different-Phenotype (%) [3, 4]: 0%
Population Normal (%) [3, 4]: 100% and 99%
Population Pyknosed Nuclei (%) [3, 4]: 13% and 9%
Population Tubulin-Different-Phenotype (%) [3, 4]: 41% and 86%
Population Apoptotic (%) [3, 5]: 50% and 58%
Population Fragmented Nuclei (%) [3, 5]: 3%
Population Healthy Nuclei (%) [3, 5]: 70% and 88%
Population Hoechst High Intensity Objects (%) [3, 5]: 0%
Population Membrane Permeable-Phenotype (%) [3, 5]: 4% and 1%
Population Mitochondria Different-Phenotype (%) [3, 5]: 4% and 0%
Population Mitotic Cells (%) [3, 5]: 50% and 41%
Population Normal (%) [3, 5]: 100%
Population Tubulin-Different-Phenotype (%) [3, 5]: 71% and 83%
Population Apoptotic (%) [3, 6]: 40% and 51%
Population Healthy Nuclei (%) [3, 6]: 55% and 88%
Population Hoechst High Intensity Objects (%) [3, 6]: 0%
Population Membrane Permeable-Phenotype (%) [3, 6]: 13% and 0%
Population Mitochondria Different-Phenotype (%) [3, 6]: 0%
Population Mitotic Cells (%) [3, 6]: 60% and 48%
Population Normal (%) [3, 6]: 100%
Population Pyknosed Nuclei (%) [3, 6]: 18% and 9%
Population Tubulin-Different-Phenotype (%) [3, 6]: 73% and 87%
Population Apoptotic (%) [3, 7]: 71% and 50%
Population Fragmented Nuclei (%) [3, 7]: 7% and 2%
Population Healthy Nuclei (%) [3, 7]: 73% and 88%
Population Hoechst High Intensity Objects (%) [3, 7]: 0%
Population Membrane Permeable-Phenotype (%) [3, 7]: 3% and 0%
Population Mitochondria Different-Phenotype (%) [3, 7]: 3% and 0%
Population Mitotic Cells (%) [3, 7]: 28% and 50%
Population Normal (%) [3, 7]: 100%
Population Pyknosed Nuclei (%) [3, 7]: 18% and 8%
Population Tubulin-Different-Phenotype (%) [3, 7]: 67% and 85%
Population Apoptotic (%) [3, 8]: 50% and 43%
Population Healthy Nuclei (%) [3, 8]: 63% and 89%
Population Hoechst High Intensity Objects (%) [3, 8]: 0%
Population Membrane Permeable-Phenotype (%) [3, 8]: 11% and 0%
Population Mitochondria Different-Phenotype (%) [3, 8]: 7% and 0%
Population Mitotic Cells (%) [3, 8]: 50% and 56%
Population Normal (%) [3, 8]: 100%
Population Pyknosed Nuclei (%) [3, 8]: 14% and 6%
Population Tubulin-Different-Phenotype (%) [3, 8]: 73% and 85%
Population Apoptotic (%) [3, 9]: 35% and 55%
Population Fragmented Nuclei (%) [3, 9]: 7% and 2%
Population Healthy Nuclei (%) [3, 9]: 70% and 93%
Population Hoechst High Intensity Objects (%) [3, 9]: 0%
Population Membrane Permeable-Phenotype (%) [3, 9]: 2% and 1%
Population Mitochondria Different-Phenotype (%) [3, 9]: 2% and 0%
Population Mitotic Cells (%) [3, 9]: 64% and 44%
Population Normal (%) [3, 9]: 100% and 99%
Population Tubulin-Different-Phenotype (%) [3, 9]: 63% and 95%
